Reference: paper PMC4096303 (Journal of the American Chemical Society, 2013)

Experiments:
[1] = target: Aβ40/Aβ42 (Homo sapiens, UniProt P05067); assay: Aβ aggregation inhibition experiment; type: biochemical; settings: Aβ 25 µM
How it was run: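 Aβ stock made in 1% NH4OH, diluted with ddH2O and quantified by A280. Test compound (50 µM, 1% DMSO) added with or without CuCl2/ZnCl2 (25 µM), 37 °C, constant agitation, 4, 8, 24 h. Read by 10–20% Tris–tricine gel, nitrocellulose transfer, anti-Aβ 6E10 Western blot, and TEM.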

[2] = TEAC assay with cell lysates; type: biochemical; settings: M17 human neuroblastoma cell lysates, relative to Trolox
How it was run: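 M17 cells grown in 1:1 MEM/F12K with 10% FBS and penicillin/streptomycin to 80–90% confluence. Washed and harvested in cold PBS, pelleted, then sonicated on ice in 5 mM potassium phosphate pH 7.4 (0.9% NaCl, 0.1% glucose) and cleared at 10 000g, 4 °C. Supernatant mixed with test compound (0.045–0.330 mM), metmyoglobin, ABTS and H2O2; 5 min at room temperature; A750 read. TEAC taken as slope ratio versus Trolox; triplicate.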

[3] = Parallel Artificial Membrane Permeability Assay adapted for BBB; type: in vitro ADME; settings: PAMPA-BBB, 25 µM, pH 7.4, 4 h, ambient temperature
How it was run: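 Test compound diluted in Prisma HT buffer, pH 7.4, to 25 µM final (1% DMSO) in donor wells, 11–12 replicates per compound. Acceptor PVDF filter coated with BBB-1 lipid; brain sink buffer in acceptor wells. Sandwich held 4 h at ambient temperature, unstirred. Absorbance read on a plate reader; −logPe averaged by software.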

[4] = Solution speciation studies of Cu; type: binding; settings: pH 7.4, based on concentration of unchelated Cu(II)
How it was run: (§1)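 Ligand and metal chloride mixed at M(II):L = 1:2: CuCl2 25 µM, or ZnCl2 50 or 250 µM depending on ligand. Titrated with small HCl aliquots, recording at least 30 UV–vis spectra over pH 2–9. Stability constants fitted from the spectra; speciation diagrams modelled to give metal-free Cu(II) or Zn(II) at pH 7.4.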

[5] = Solution speciation studies of Zn; type: binding; settings: pH 7.4, based on concentration of unchelated Zn(II)
How it was run: as §1

[6] = test system: preformed aggregates of Aβ and metal–Aβ; assay: Aβ disaggregation experiment; type: biochemical; settings: aggregates preformed 24 h, compound 50 µM, gel/TEM
How it was run: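 Aβ40 or Aβ42 (25 µM) in Chelex-treated HEPES/NaCl buffer, pH 6.6 for Cu(II) or 7.4 for Zn(II), with or without CuCl2 or ZnCl2 (25 µM). Aggregated 24 h at 37 °C with agitation. Test compound then added (50 µM) and incubated 4, 8 and 24 h at 37 °C with agitation. Analysed by Tris–tricine gel/Western blot (6E10 antibody) and by uranyl acetate-stained TEM.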

[7] = UV-vis variable-pH titration; type: physicochemical; settings: for pKa: Acidity constant (pKa), pH range 2–8
How it was run: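 Test compound (50 µM) in 100 mM NaCl, 10 mM NaOH (pH 12) titrated with small HCl aliquots, recording at least 30 UV–vis spectra over pH 2–8. Acidity constants fitted from the spectra; speciation diagram modelled to give the species distribution at pH 7.4.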

[8] = Metal selectivity competition experiments by UV-vis; type: binding; settings: stoichiometric ratios; 50 µM ligand, pH 7.4
How it was run: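 Ligand at 50 µM (1% DMSO) in Chelex-treated 20 mM HEPES, pH 7.4, 150 mM NaCl. It was first given 1 or 20 equiv of MgCl2, CaCl2, MnCl2, FeCl2, CoCl2, NiCl2 or CuCl2, then ZnCl2 (50 µM). Fe(II) samples were kept anaerobic by N2 purge. UV–vis spectra were recorded after 5 min at room temperature.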

[9] = test system: N2aAPPswe or N2a cells; assay: Cell viability by MTT assay, Aβ- or metal-Aβ-induced toxicity; type: cell-based, murine; settings: 10 µM, 24 h, both N2a and N2aAPPswe cells
How it was run: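 Cells kept at 37 °C under 5% CO2 and seeded at 15 000 cells/well. Given CuCl2 or ZnCl2 (10 µM) plus test compound (10 µM final, 1% DMSO) for 24 h. MTT was added for 4 h at 37 °C and formazan dissolved overnight in acidic DMF/SDS. Absorbance read at 600 nm; viability expressed relative to DMSO-only cells; n = 3.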

[10] = 2-Deoxyribose assay; type: biochemical; settings: ligand 125 µM, CuCl2 10 µM, absence and presence of Aβ (freshly prepared and aggregated)
[11] = Trolox equivalent antioxidant capacity; type: biochemical; settings: ABTS cation radicals in EtOH, factor
[12] = Brain uptake study; type: in vivo, male CD1 mice; settings: male, CD1, mouse, oral, 10 mg/kg
How it was run: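 Single 10 mg/kg oral gavage dose in sterile water to male CD1 mice, n = 3. Blood was drawn 5 min post-dose by retro-orbital or cardiac puncture into K2EDTA. Plasma was spun at 2000g for 5 min at 4 °C. Samples underwent protein precipitation and LC-MS/MS; LLOQ 1 ng/mL plasma, 4 ng/mL brain.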

[13] = In vitro metabolic stability, human liver microsomes; type: in vitro ADME
How it was run: (§2)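 Liver microsomes incubated with test compound at 1 µM, 37 °C, with ketanserin as reference compound; half-life (t1/2) determined.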

[14] = In vitro metabolic stability, rat liver microsomes; type: in vitro ADME
How it was run: as §2

[15] = In vitro metabolic stability, mouse liver microsomes; type: in vitro ADME
How it was run: as §2

[16] = target: Aβ42 (Homo sapiens, UniProt P05067); assay: Ion mobility-mass spectrometry of early Aβ42 oligomerization; type: biochemical; settings: IM–MS
Aβ42, sequence (P05067 672-713): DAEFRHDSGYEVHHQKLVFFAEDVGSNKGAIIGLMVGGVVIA
How it was run: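 Lyophilized Aβ42 dissolved in 10 mM ammonium acetate, pH 7.4, to a final peptide concentration of 10 µM. Analysed by ion mobility on a traveling-wave Q-TOF mass spectrometer.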

Aβ40/Aβ42, sequence (P05067 672-711 limits assumed): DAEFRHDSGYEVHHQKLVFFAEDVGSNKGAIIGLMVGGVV

Compound: CN(C)c1ccc(O)cc1 [DAP, 4-(dimethylamino)phenol, reference compound]
- Effect on Zn(II)-triggered Aβ aggregation ([1]; ZnCl2 25 µM, compound 50 µM, pH 7.4): influenced Zn(II)-triggered Aβ aggregation, similar to ML

Compound: Cc1c(C)c2c(c(C)c1O)CCC(C)(C(=O)O)O2 (stereo not drawn) [Trolox, 6-hydroxy-2,5,7,8-tetramethylchroman-2-carboxylic acid]
- Antioxidant capacity (TEAC value) in cell lysates [2]: 1.00 ± 0.08

Compound: Nc1cccc2ccc(CO)nc12 [Compound 1, (8-aminoquinolin-2-yl)methanol, reference compound]
- −logPe [3]: 4.70 (±0.01)
- Dissociation constant (Kd) with Cu(II) [4]: micromolar range
- Dissociation constant (Kd) with Zn(II) [5]: micromolar range
- Antioxidant capacity (TEAC value) in cell lysates [2]: 0.86 ± 0.10
- Effect on preformed metal-free and metal-treated Aβ aggregates [6]: no discernible difference

Compound: CN(C)c1ccc(O)c(CNc2cccc3ccc(CO)nc23)c1 [ML, 4-(dimethylamino)-2-(((2-(hydroxymethyl)quinolin-8-yl)-amino)-methyl)phenol]
- −logPe [3]: 4.49 (±0.01)
- pKa ([7]; first of three printed): 2.63
- pKa ([7]; second of three printed): 3.97
- pKa ([7]; third of three printed): 6.23
- Neutral form at physiological pH ([7]; pH 7.4, solution speciation diagram based on the acidity constants): ca. 94%
- Dissociation constant (Kd) with Cu(II) [4]: picomolar range
- Dissociation constant (Kd) with Zn(II) [5]: nanomolar range
- Selectivity toward Zn(II) over other divalent metal ions [8]: relatively selective for Zn(II) over Mg(II), Ca(II), or Mn(II)
- Cell survival, compound with and without metal ions (no Aβ) [9]: ca. 85%
- Copper-mediated generation of hydroxyl radicals [10]: significantly reduced
- Free radical scavenging (TEAC) in solution relative to DAP, 1 and Trolox [11]: ca. 2.6
- Antioxidant capacity (TEAC value) in cell lysates [2]: 1.41 ± 0.15
- concentration at 5 min ([12]; brain): 14.3 ± 4 ng/g
- concentration at 5 min ([12]; plasma): 5.91 ± 1.24 ng/mL
- half-life at 1 µM [13]: < 30 min
- half-life at 1 µM [14]: < 30 min
- half-life at 1 µM [15]: < 30 min
- Inhibition of Aβ42 dodecamer formation ([16]; 1:5 mixture of Aβ42 and ML): completely
- Inhibition of Aβ42 hexamer formation ([16]; 1:5 mixture of Aβ42 and ML): partially
- Disaggregation of preformed Aβ42 dodecamers ([16]; Aβ42 on ice ca. 4 h, then ML added (1:5)): disaggregates preformed dodecamers
- Effect on metal-induced Aβ aggregation ([1]; CuCl2 or ZnCl2 25 µM, compound 50 µM, 37 °C): noticeable effects on the modulation of metal-induced Aβ aggregation
- Effect on metal-free Aβ40/Aβ42 aggregation ([1]; compound 50 µM, 4, 8, 24 h, 37 °C): could direct the production of Aβ species with a wide range of MW
- Effect on preformed metal-free and metal-treated Aβ aggregates [6]: could transform preformed aggregates into relatively smaller, amorphous conformations
